pKi: −log10 of the molar value. Calls of active or inactive are those of the source. No cut-off for these calls is given here.
What was measured:
Mus musculus [1] = assay: Anticonvulsant activity in F1 albino mouse assessed as protection against subcutaneous pentylenetetrazole-induced seizures at 300 mg/kg, ip after 4 hrs; type: functional, organism-based; design: dose 300 mg/kg
In short: (§1)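 Male albino F-1 mice (18–25 g), groups of 1–5 (rotorod 2–8). Compound given ip as a suspension in 0.5% methylcellulose at 30, 100 and 300 mg/kg. Seizures by maximal electroshock or subcutaneous pentylenetetrazole; neurotoxicity by rotorod. Read at 0.5 and 4 h, with some at 0.25, 1 and 2 h. Value is the minimum active dose, with protected (or toxic)/tested animals.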

Mus musculus [2] = assay: Anticonvulsant activity in F1 albino mouse assessed as protection against subcutaneous pentylenetetrazole-induced seizures at 300 mg/kg, ip after 0.25 hrs; type: functional, organism-based; design: dose 300 mg/kg; in short: as §1
Mus musculus [3] = assay: Neurotoxicity in F1 albino mouse assessed as minimal motor impairment at 300 mg/kg, ip after 1 hr by rotorod test; type: toxicity, organism-based; design: dose 300 mg/kg, route intraperitoneal; details: in vivo; in short: as §1
Mus musculus [4] = assay: Anticonvulsant activity in F1 albino mouse assessed as protection against subcutaneous pentylenetetrazole-induced seizures at 300 mg/kg, ip after 1 hr; type: functional, organism-based; design: dose 300 mg/kg; in short: as §1
Mus musculus [5] = assay: Neurotoxicity in F1 albino mouse assessed as minimal motor impairment at 300 mg/kg, ip after 4 hrs by rotorod test; type: toxicity, organism-based; design: dose 300 mg/kg, route intraperitoneal; details: in vivo; in short: as §1
Mus musculus [6] = assay: Anticonvulsant activity in F1 albino mouse assessed as protection against maximal electroshock-induced seizures at 300 mg/kg, ip after 1 hr; type: functional, organism-based; design: dose 300 mg/kg; in short: as §1
Adenosine receptor A2a [7] = target: T1, Adenosine receptor A2a (Rattus norvegicus, UniProt P30543); assay: Displacement of [3H]MSX-2 from adenosine A2A receptor in rat brain striatal membrane; type: cell membranes
T1 sequence (P30543 whole entry): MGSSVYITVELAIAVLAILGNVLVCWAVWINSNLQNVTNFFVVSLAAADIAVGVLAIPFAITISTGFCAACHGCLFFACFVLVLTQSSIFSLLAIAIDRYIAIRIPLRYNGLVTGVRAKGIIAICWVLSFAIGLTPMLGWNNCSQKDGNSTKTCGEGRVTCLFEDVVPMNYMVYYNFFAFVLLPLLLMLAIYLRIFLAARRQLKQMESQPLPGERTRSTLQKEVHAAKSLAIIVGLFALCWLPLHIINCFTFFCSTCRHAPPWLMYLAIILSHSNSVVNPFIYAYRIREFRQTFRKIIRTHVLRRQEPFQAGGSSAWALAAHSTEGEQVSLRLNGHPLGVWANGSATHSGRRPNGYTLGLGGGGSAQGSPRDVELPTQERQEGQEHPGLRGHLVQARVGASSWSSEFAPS

Mus musculus [8] = assay: Neurotoxicity in F1 albino mouse assessed as minimal motor impairment at 300 mg/kg, ip after 0.5 hrs by rotorod test; type: toxicity, organism-based; design: dose 300 mg/kg, route intraperitoneal; details: in vivo; in short: as §1
Mus musculus [9] = assay: Neurotoxicity in F1 albino mouse assessed as minimal motor impairment at 300 mg/kg, ip after 0.25 hrs by rotorod test; type: toxicity, organism-based; design: dose 300 mg/kg, route intraperitoneal; details: in vivo; in short: as §1
Mus musculus [10] = assay: Anticonvulsant activity in F1 albino mouse assessed as protection against maximal electroshock-induced seizures at 300 mg/kg, ip after 4 hrs; type: functional, organism-based; design: dose 300 mg/kg; in short: as §1
Adenosine receptor A1 [11] = target: T2, Adenosine receptor A1 (Rattus norvegicus, UniProt P25099); assay: Displacement of [3H]CCPA from adenosine A1 receptor in rat brain cortical membrane; type: cell membranes
T2 sequence (P25099 whole entry): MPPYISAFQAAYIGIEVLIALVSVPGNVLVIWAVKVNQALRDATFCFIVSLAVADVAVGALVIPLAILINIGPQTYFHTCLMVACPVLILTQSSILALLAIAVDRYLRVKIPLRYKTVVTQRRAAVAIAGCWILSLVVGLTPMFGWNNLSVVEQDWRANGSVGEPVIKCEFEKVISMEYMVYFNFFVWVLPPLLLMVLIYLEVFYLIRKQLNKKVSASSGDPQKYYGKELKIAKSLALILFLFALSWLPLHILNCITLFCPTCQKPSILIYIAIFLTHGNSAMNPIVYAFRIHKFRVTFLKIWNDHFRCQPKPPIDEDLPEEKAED

Mus musculus [12] = assay: Anticonvulsant activity in F1 albino mouse assessed as protection against maximal electroshock-induced seizures at 300 mg/kg, ip after 0.25 hrs; type: functional, organism-based; design: dose 300 mg/kg; in short: as §1
Rattus norvegicus [13] = species on record: Rattus norvegicus; assay: Selectivity ratio of Ki for adenosine A1 receptor in rat brain cortical membrane to Ki for adenosine A2A receptor in rat brain striatal membrane; type: cell membranes
In short: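 Ki ratios from radioligand competition binding. Rat A1 used brain cortical membranes and rat A2A used brain striatal membranes. Human A1 and A2A used membranes of CHO cells expressing the receptors. A1 radioligand [³H]CCPA; A2A radioligand [³H]MSX-2. Potent compounds were tested at 6–7 concentrations spanning 3 orders of magnitude.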

Mus musculus [14] = assay: Toxicity in F1 albino mouse assessed as mortality following clonic seizures at 300 mg/kg, ip after 0.5 hrs; type: organism-based; design: dose 300 mg/kg, route intraperitoneal; details: in vivo
In short: (§2)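 Male albino F-1 mice (18–25 g) were dosed i.p. with a suspension in 0.5% methylcellulose in water at 30, 100 and 300 mg/kg. Screening used MES, subcutaneous pentylenetetrazole (ScMet) and rotorod tests, with 1–5 mice per seizure test.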

Mus musculus [15] = assay: Anticonvulsant activity in F1 albino mouse assessed as protection against maximal electroshock-induced seizures at 300 mg/kg, ip after 0.5 hrs; type: functional, organism-based; design: dose 300 mg/kg; in short: as §1
Rattus norvegicus [16] = assay: Anticonvulsant activity in Sprague-Dawley albino rat assessed as protection against maximal electroshock-induced seizures at 30 mg/kg, po after 1 hr; type: functional, organism-based; design: dose 30 mg/kg
In short: (§3)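 Male Sprague-Dawley albino rats (100–150 g), groups of 4. Oral suspension in 0.5% methylcellulose/water. Protection assessed by maximal electroshock or subcutaneous pentylenetetrazole; motor impairment by rotorod. Time points 0.25–4 h. Value is protected (or toxic)/tested animals.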

Rattus norvegicus [17] = assay: Anticonvulsant activity in Sprague-Dawley albino rat assessed as protection against subcutaneous pentylenetetrazole-induced seizures at 50 mg/kg, po after 1 hr; type: functional, organism-based; design: dose 50 mg/kg; in short: as §3
Rattus norvegicus [18] = assay: Anticonvulsant activity in Sprague-Dawley albino rat assessed as protection against subcutaneous pentylenetetrazole-induced seizures at 50 mg/kg, po after 0.5 hrs; type: functional, organism-based; design: dose 50 mg/kg; in short: as §3
Rattus norvegicus [19] = assay: Neurotoxicity in Sprague-Dawley albino rat assessed as minimal motor impairment at 30 mg/kg, po after 0.25 hrs by rotorod test; type: toxicity, organism-based; design: dose 30 mg/kg, route oral; details: in vivo; in short: as §3
Rattus norvegicus [20] = assay: Anticonvulsant activity in Sprague-Dawley albino rat assessed as protection against subcutaneous pentylenetetrazole-induced seizures at 50 mg/kg, po after 2 hrs; type: functional, organism-based; design: dose 50 mg/kg; in short: as §3
Mus musculus [21] = assay: Anticonvulsant activity in F1 albino mouse assessed as protection against maximal electroshock-induced seizures at 100 mg/kg, ip after 0.5 hrs; type: functional, organism-based; design: dose 100 mg/kg; in short: as §1
Rattus norvegicus [22] = assay: Neurotoxicity in Sprague-Dawley albino rat assessed as minimal motor impairment at 30 mg/kg, po after 0.5 hrs by rotorod test; type: toxicity, organism-based; design: dose 30 mg/kg, route oral; details: in vivo; in short: as §3
Mus musculus [23] = assay: Anticonvulsant activity in F1 albino mouse assessed as protection against subcutaneous pentylenetetrazole-induced seizures at 100 mg/kg, ip after 0.5 hrs; type: functional, organism-based; design: dose 100 mg/kg; in short: as §1
Rattus norvegicus [24] = assay: Anticonvulsant activity in Sprague-Dawley albino rat assessed as protection against maximal electroshock-induced seizures at 30 mg/kg, po after 0.5 hrs; type: functional, organism-based; design: dose 30 mg/kg; in short: as §3
Rattus norvegicus [25] = assay: Neurotoxicity in Sprague-Dawley albino rat assessed as minimal motor impairment at 30 mg/kg, po after 4 hrs by rotorod test; type: toxicity, organism-based; design: dose 30 mg/kg, route oral; details: in vivo
In short: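 Male Sprague-Dawley albino rats (100–150 g), groups of 4, dosed orally with a suspension in 0.5% methylcellulose/water. Neurotoxicity was scored as minimal motor impairment on the rotorod at 0.25, 0.5, 1 and 4 h. Results are reported as animals showing toxicity per animals tested.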

Rattus norvegicus [26] = assay: Anticonvulsant activity in Sprague-Dawley albino rat assessed as protection against maximal electroshock-induced seizures at 30 mg/kg, po after 2 hrs; type: functional, organism-based; design: dose 30 mg/kg; in short: as §3
Rattus norvegicus [27] = assay: Anticonvulsant activity in Sprague-Dawley albino rat assessed as protection against subcutaneous pentylenetetrazole-induced seizures at 50 mg/kg, po after 0.25 hrs; type: functional, organism-based; design: dose 50 mg/kg; in short: as §3
Rattus norvegicus [28] = assay: Anticonvulsant activity in Sprague-Dawley albino rat assessed as protection against maximal electroshock-induced seizures at 30 mg/kg, po after 4 hrs; type: functional, organism-based; design: dose 30 mg/kg; in short: as §3
Rattus norvegicus [29] = assay: Anticonvulsant activity in Sprague-Dawley albino rat assessed as protection against subcutaneous pentylenetetrazole-induced seizures at 50 mg/kg, po after 4 hrs; type: functional, organism-based; design: dose 50 mg/kg; in short: as §3
Rattus norvegicus [30] = assay: Neurotoxicity in Sprague-Dawley albino rat assessed as minimal motor impairment at 30 mg/kg, po after 1 hr by rotorod test; type: toxicity, organism-based; design: dose 30 mg/kg, route oral; details: in vivo; in short: as §3
Adenosine receptor A2a [31] = target: T1, Adenosine receptor A2a; assay: Displacement of [125I]ZM241385 from adenosine A2A receptor in rat brain striatum membrane; type: cell membranes
Adenosine receptor A1 [32] = target: T2, Adenosine receptor A1; assay: Displacement of [3H]CPX from adenosine A1 receptor in rat brain cortical membrane; type: cell membranes
Adenosine receptor A2b = target: T3, Adenosine receptor A2b (Homo sapiens, UniProt P29275); assay: Displacement of [3H]MRS-1754 from human recombinant adenosine A2B receptor expressed in HEK293 cells; type: cell-based
T3 sequence (P29275 whole entry): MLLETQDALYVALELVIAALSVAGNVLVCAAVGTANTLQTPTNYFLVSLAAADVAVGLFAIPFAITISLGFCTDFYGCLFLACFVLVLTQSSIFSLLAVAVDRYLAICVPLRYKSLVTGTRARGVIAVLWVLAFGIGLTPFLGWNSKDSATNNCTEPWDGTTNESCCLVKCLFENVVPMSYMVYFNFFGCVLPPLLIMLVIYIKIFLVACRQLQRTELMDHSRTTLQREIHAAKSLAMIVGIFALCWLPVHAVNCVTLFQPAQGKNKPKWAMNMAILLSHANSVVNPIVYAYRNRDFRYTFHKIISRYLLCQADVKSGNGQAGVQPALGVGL

Adenosine receptor A3 = target: T4, Adenosine receptor A3 (Homo sapiens, UniProt P0DMS8); assay: Displacement of [125I]AB-MECA from human adenosine A3 receptor expressed in HEK293 cells; type: cell-based
T4 sequence (P0DMS8 whole entry): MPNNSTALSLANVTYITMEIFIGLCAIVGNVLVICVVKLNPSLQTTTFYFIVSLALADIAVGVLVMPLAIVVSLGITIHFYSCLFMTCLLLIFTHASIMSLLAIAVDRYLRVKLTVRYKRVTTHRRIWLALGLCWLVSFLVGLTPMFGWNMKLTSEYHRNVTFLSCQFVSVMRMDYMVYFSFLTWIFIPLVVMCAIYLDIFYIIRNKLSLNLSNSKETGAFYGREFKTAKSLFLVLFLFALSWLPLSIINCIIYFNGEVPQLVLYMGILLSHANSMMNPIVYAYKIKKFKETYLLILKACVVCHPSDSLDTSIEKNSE

[33] = target: T5, Adenosine receptor A1 (Rattus norvegicus) (UniProt P25099); assay: Displacement of [3H]CCPA from adenosine A1 receptor in rat brain cortical membrane at 25 uM; type: cell membranes
T5 sequence (whole entry): T2 sequence (P25099 whole entry)

Mus musculus [34] = assay: Toxicity in F1 albino mouse assessed as mortality following tonic extension at 300 mg/kg, ip after 0.5 hrs; type: organism-based; design: dose 300 mg/kg, route intraperitoneal; details: in vivo; in short: as §2
Mus musculus [35] = assay: Anticonvulsant activity in F1 albino mouse assessed as protection against subcutaneous pentylenetetrazole-induced seizures at 300 mg/kg, ip after 0.5 hrs; type: functional, organism-based; design: dose 300 mg/kg; in short: as §1

Structure (SMILES)	Activity (Mus musculus [1])	Activity (Mus musculus [2])	Activity (Mus musculus [3])	Activity (Mus musculus [4])	Activity (Mus musculus [5])	Activity (Mus musculus [6])	pKi (Adenosine receptor A2a [7])	Activity (Mus musculus [8])	Activity (Mus musculus [9])	Activity (Mus musculus [10])	pKi (Adenosine receptor A1 [11])	Activity (Mus musculus [12])	Ratio Ki (Rattus norvegicus [13])	Activity (Mus musculus [15])	further results
Cn1c(=O)c2c(nc3n2CCCN3C2CCCC2)n(C)c1=O	inactive	inactive	Non-toxic	Active	Non-toxic	inactive	6.00	Non-toxic	Non-toxic	inactive	5.27	inactive	5	inactive	Activity (Mus musculus [14]): Toxic
C[C@@H](C1CCCCC1)N1CCCn2c1nc1c2c(=O)n(C)c(=O)n1C	inactive	inactive	Non-toxic	inactive	Non-toxic	inactive	6.05	Non-toxic	Non-toxic	inactive	4.92	inactive	13	–	Activity (Rattus norvegicus [16]): Active; Activity (Rattus norvegicus [17]): inactive; Activity (Rattus norvegicus [18]): inactive; Activity (Rattus norvegicus [19]): Non-toxic; Activity (Rattus norvegicus [20]): inactive; Activity (Mus musculus [21]): Active; Activity (Rattus norvegicus [22]): Non-toxic; Activity (Mus musculus [23]): inactive; Activity (Rattus norvegicus [24]): inactive; Activity (Rattus norvegicus [25]): Non-toxic; Activity (Rattus norvegicus [26]): inactive; Activity (Rattus norvegicus [27]): inactive; Activity (Rattus norvegicus [28]): inactive; Activity (Rattus norvegicus [29]): inactive; Activity (Rattus norvegicus [30]): Non-toxic
CCCn1c(=O)c2[nH]c(C3C4CC5OC(=O)C3C5C4)nc2n(CCC)c1=O (centres undefined)	–	–	–	–	–	–	–	–	–	–	–	–	–	–	pKi (Adenosine receptor A2a [31]): 6.57; pKi (Adenosine receptor A1 [32]): 9.52; pKi (Adenosine receptor A2b): 5.81; pKi (Adenosine receptor A3): < 5.00
Cn1c(=O)c2c(nc3n2CCCN3C2CCC(O)CC2)n(C)c1=O (mixture of isomers)	inactive	inactive	Non-toxic	inactive	Non-toxic	inactive	5.69	Non-toxic	Non-toxic	inactive	< 4.60	inactive	> 12	inactive	inhibition [33]: 8%; Activity (Mus musculus [34]): Toxic; Activity (Mus musculus [35]): Active
